Experimental data from ChEMBL document CHEMBL1157841, “Stilbene analogs as inducers of apolipoprotein-I transcription” (Eur J Med Chem, 2010).

Experiments:
Caco-2 [1] = assay: Induction of human ApoA-1 gene expression in human Caco-2 cells co-transfected with luc-beta-galactosidase after 48 hrs assessed as luciferase activity by luminometer relative to control; type: functional
How it was run: (§1)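 Caco-2 cells stably carrying an ApoA-I promoter–luciferase reporter (co-transfected with pRSV-β-galactosidase as transfection control; selected in MEM with 20% calf serum and 0.5 mg/mL G418). Cells seeded, 24 h at 37 °C in 5% CO2, then starved 24 h in 0.5% FBS selection medium. Compounds added at 15 µM in 0.01% DMSO for 48 h. Cells lysed, luciferase read by luminometer and normalized to Bradford protein. Fold induction is taken against untreated cells and against resveratrol, which is run in each experiment.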

Caco-2 [2] = assay: Induction of human ApoA-1 gene expression in human Caco-2 cells co-transfected with luc-beta-galactosidase after 48 hrs assessed as luciferase activity by luminometer relative to resveratrol; type: functional; how it was run: as §1
Caco-2 [3] = assay: Cytotoxicity against human Caco-2 cells; type: cell-based
Caco-2 [4] = assay: Induction of human ApoA-1 gene expression in human Caco-2 cells co-transfected with luc-beta-galactosidase at 15 uM after 48 hrs assessed as luciferase activity by luminometer relative to control; type: functional; how it was run: as §1

O=S(=O)(Nc1ccc(O)cc1)c1ccc(O)cc1
fold change (FC) (Caco-2 [1]): 1.3 | fold change (FC) (Caco-2 [2]): 0.4

Oc1ccc(-c2nnc(-c3cccc(O)c3)o2)cc1
Activity (Caco-2 [3]): Non-toxic | fold change (FC) (Caco-2 [1]): 3.7 | fold change (FC) (Caco-2 [2]): 0.9

Oc1cccc(-c2nnc(-c3ccccc3)o2)c1
Activity (Caco-2 [3]): Non-toxic | fold change (FC) (Caco-2 [1]): 2.2 | fold change (FC) (Caco-2 [2]): 0.6

OCc1cccc(-c2nnc(-c3ccc(O)cc3)o2)c1
Activity (Caco-2 [3]): Non-toxic | fold change (FC) (Caco-2 [1]): 1.4 | fold change (FC) (Caco-2 [2]): 0.5

CC(=O)Nc1cc(O)ccc1/C=C/c1ccc(O)cc1
fold change (FC) (Caco-2 [1]): 0.9 | fold change (FC) (Caco-2 [2]): 0.3

CS(=O)(=O)c1cc(O)ccc1/C=C/c1ccc(O)cc1
fold change (FC) (Caco-2 [1]): 2 | fold change (FC) (Caco-2 [2]): 0.7

O=[N+]([O-])c1cc(O)ccc1/C=C/c1ccc(O)cc1
fold change (FC) (Caco-2 [1]): 9.4 | fold change (FC) (Caco-2 [2]): 2.8

COc1cc(O)ccc1/C=C/c1ccc(O)cc1
fold change (FC) (Caco-2 [1]): 12.5 | fold change (FC) (Caco-2 [2]): 4.6

OCc1cc(O)ccc1/C=C/c1ccc(O)cc1
fold change (FC) (Caco-2 [1]): 2 | fold change (FC) (Caco-2 [2]): 0.5

CN(C)C(=O)c1cc(O)ccc1/C=C/c1ccc(O)cc1
fold change (FC) (Caco-2 [1]): 1.1 | fold change (FC) (Caco-2 [2]): 0.2

Nc1cc(O)ccc1/C=C/c1ccc(O)cc1
fold change (FC) (Caco-2 [1]): 3.2 | fold change (FC) (Caco-2 [2]): 0.9

CCOC(=O)c1cc(/C=C/c2ccc(O)cc2)ccc1O
fold change (FC) (Caco-2 [1]): 1.1 | fold change (FC) (Caco-2 [2]): 0.4

NC(=O)c1cc(/C=C/c2ccc(O)cc2)ccc1O
fold change (FC) (Caco-2 [1]): 2.7 | fold change (FC) (Caco-2 [2]): 0.7

O=C(Nc1ccccc1)c1ccc(O)cc1
fold change (FC) (Caco-2 [1]): 1.7 | fold change (FC) (Caco-2 [2]): 0.5

O=C(O)c1cc(/C=C/c2ccc(O)cc2)ccc1O
fold change (FC) (Caco-2 [1]): 1.2 | fold change (FC) (Caco-2 [2]): 0.4

Oc1ccc(/C=C/c2ccc(O)nc2)cc1
fold change (FC) (Caco-2 [1]): 1.1 | fold change (FC) (Caco-2 [2]): 0.4

Oc1ccc(-c2nnc(-c3ccccc3)o2)cc1
Activity (Caco-2 [3]): Non-toxic | fold change (FC) (Caco-2 [1]): 1.9 | fold change (FC) (Caco-2 [2]): 0.5

Oc1ccc(/N=N/c2ccc(O)cc2)cc1
fold change (FC) (Caco-2 [1]): 3.4 | fold change (FC) (Caco-2 [2]): 1.3

O=C(Nc1ccc(O)cc1)c1ccccc1
fold change (FC) (Caco-2 [1]): 1.7 | fold change (FC) (Caco-2 [2]): 0.6

O=C(Nc1ccc(O)cc1)c1ccc(O)cc1
fold change (FC) (Caco-2 [1]): 1.9 | fold change (FC) (Caco-2 [2]): 0.7

Oc1ccc(CCc2ccc(O)cc2)cc1
fold change (FC) (Caco-2 [1]): 3.9 | fold change (FC) (Caco-2 [2]): 1

Oc1ccc(/C=C/c2cc(O)cc(O)c2)cc1 [RESVERATROL]
fold change (FC) (Caco-2 [4]): 2.6

Oc1ccc(/C=C/c2ccc(O)cc2)cc1 [TRANS-4,4'-DIHYDROXYSTILBENE]
fold change (FC) (Caco-2 [1]): 5.1 | fold change (FC) (Caco-2 [2]): 1.6
